Data from ChEMBL document CHEMBL4368886, “Design, synthesis, and biological activity of novel ammonium salts containing sterically hindered phenolic fragment and phosphoryl group” (Medchemcomm, 2018).
Values after ≈ are worked out from the molar mass of the structure shown. Active and inactive are the calls of the source. The calls are words filed in the database; no cut-off is given here.

Assays:
[1] = test system: Trichophyton mentagrophytes; assay: Antimicrobial activity against Trichophyton mentagrophytes var. gypseum 1773 measured after 14 days by two-fold serial dilution method; format: functional
[2] = test system: Escherichia coli; assay: Antimicrobial activity against Escherichia coli CDC F-50 measured every 24 hrs for 5 days by two-fold serial dilution method; format: functional
[3] = test system: Staphylococcus aureus; assay: Bactericidal activity against Staphylococcus aureus 209p measured after 4 hrs; format: functional
Summary of the method: (§1)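 Microbicidal (bactericidal/fungicidal) concentration, killing of microbial cells, determined per literature procedures; tests in duplicate, repeated twice.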

[4] = test system: Aspergillus niger; assay: Antimicrobial activity against Aspergillus niger BKMF-1119 measured after 14 days by two-fold serial dilution method; format: functional, organism-based
[5] = test system: Trichophyton mentagrophytes var. granulosum; assay: (§2) Bactericidal activity against Trichophyton mentagrophytes var. granulosum 1773 measured after 4 hrs; format: functional; summary of the method: as §1
[6] = test system: Bacillus cereus; assay: Bactericidal activity against Bacillus cereus ATCC 8035 measured after 4 hrs; format: functional; conditions: ATCC 8035, 4 h; summary of the method: as §1
[7] = Cytotoxicity against human Chang cells assessed as reduction in cell viability at 0.7 to 11.3 uM by Cytell imaging analysis; format: cell-based
Summary of the method: (§3)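 WI-38 human embryonic lung and Chang liver cells exposed to compounds at three concentrations each (0.70–47.0 μM range, spanning antimicrobial concentrations); cytotoxicity read as number of viable cells counted.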

[8] = test system: Aspergillus niger; assay: Bactericidal activity against Aspergillus niger BKMF-1119 measured after 4 hrs; format: functional, organism-based; summary of the method: as §1
[9] = test system: Bacillus cereus; assay: Antimicrobial activity against Bacillus cereus ATCC 8035 measured every 24 hrs for 5 days by two-fold serial dilution method; format: functional
[10] = test system: WI-38; assay: Cytotoxicity against human WI38 cells assessed as reduction in cell viability at 0.7 to 11.3 uM by Cytell imaging analysis; format: cell-based; conditions: wi-38, 11.3 µM; summary of the method: as §3
[11] = test system: Pseudomonas aeruginosa; assay: Bactericidal activity against Pseudomonas aeruginosa ATCC 9027 measured after 4 hrs; format: functional; summary of the method: as §1
[12] = test system: Pseudomonas aeruginosa; assay: Antimicrobial activity against Pseudomonas aeruginosa ATCC 9027 measured every 24 hrs for 5 days by two-fold serial dilution method; format: functional
[13] = test system: Staphylococcus aureus; assay: Antimicrobial activity against Staphylococcus aureus 209p measured every 24 hrs for 5 days by two-fold serial dilution method; format: functional
[14] = test system: Candida albicans; assay: Antimicrobial activity against Candida albicans 855-653 measured after 14 days by two-fold serial dilution method; format: functional
[15] = test system: Escherichia coli; assay: Bactericidal activity against Escherichia coli CDC F-50 measured after 4 hrs; format: functional; summary of the method: as §1
[16] = test system: Candida albicans; assay: Bactericidal activity against Candida albicans 855-653 measured after 4 hrs; format: functional; conditions: 855-653, 4 h; summary of the method: as §1
[17] = Antioxidant activity assessed as ABAP free radical scavenging activity by measuring decrease in chemiluminescence intensity at 0.5 mM; format: functional; parameters: scale not given: the % may be the effect or the level left
Summary of the method: (§4)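 Chemiluminescent radical system of ABAP (2,2′-azobis(2-methylpropionamidine) dihydrochloride) plus luminol in buffer, total 1.000 mL; baseline recorded, then test substance added at 0.25, 0.50 or 1.00 mM; chemiluminescence intensity followed over time and expressed as percent of initial value. Ionol used as reference antioxidant.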

[18] = Antioxidant activity assessed as ABAP free radical scavenging activity by measuring decrease in chemiluminescence intensity at 0.25 mM; format: functional; parameters: scale not given: the % may be the effect or the level left; summary of the method: as §4
[19] = Antioxidant activity assessed as ABAP free radical scavenging activity by measuring decrease in chemiluminescence intensity at 1 mM; format: functional; parameters: scale not given: the % may be the effect or the level left; summary of the method: as §4
[20] = Cytotoxicity against human Chang cells assessed as reduction in cell viability at 47 uM by Cytell imaging analysis; format: cell-based; summary of the method: as §3
[21] = test system: WI-38; assay: Cytotoxicity against human WI38 cells assessed as reduction in cell viability at 47 uM by Cytell imaging analysis; format: cell-based; conditions: wi-38, 47 µM; summary of the method: as §3
[22] = Antioxidant activity assessed as ABAP free radical scavenging activity by measuring decrease in chemiluminescence intensity at 1 mM measured after 600 secs; format: functional; parameters: scale not given: the % may be the effect or the level left; summary of the method: as §4
[23] = as §2; format: functional; conditions: Trichophyton mentagrophytes, 1773, 4 h; summary of the method: as §1
[24] = Antioxidant activity assessed as ABAP free radical scavenging activity by measuring decrease in chemiluminescence intensity at 0.5 mM measured after 500 secs; format: functional; summary of the method: as §4
[25] = Antioxidant activity assessed as ABAP free radical scavenging activity by measuring decrease in chemiluminescence intensity at 0.25 mM measured after 400 secs; format: functional; summary of the method: as §4

SMILES | MIC [1] | MIC [2] | MIC [3] [µM] | MIC [4] | MIC [5] | MIC [6] [µM] | Activity [7] | MIC [8] | MIC [9] [µM] | Activity [10] | MIC [11] | MIC [12] | MIC [13] [µM] | MIC ([14]; 855-653, 336 h) [µM] | MIC [15] | MIC [16] [µM] | Activity [17] [%] | Activity [18] [%] | MIC ([15]; CDC F-50, 4 h) [µM] | other results
CCCCCCCCCC[N+](C)(C)CCNC(c1cc(C(C)(C)C)c(O)c(C(C)(C)C)c1)P(=O)(OC(C)C)OC(C)C.[Br-] (configuration not stated) | inactive | inactive | 5.6 | inactive | inactive | 90 | Non-Toxic | inactive | 5.6 | Non-Toxic | inactive | inactive | 2.7 | 11.3 | inactive | 11.3 | – | – | – | –
CCCCCCCCCC[N+](C)(C)CCNC(c1cc(C(C)(C)C)c(O)c(C(C)(C)C)c1)P(=O)(OCC)OCC.[Br-] (configuration not stated) | inactive | 94.1 µM | 2.9 | inactive | inactive | 2.9 | Non-Toxic | inactive | 2.9 | Non-Toxic | inactive | 94.1 µM | 2.9 | 47 | – | 47 | 26 | 44 | 188 | Activity [19]: 20%; Activity [20]: Toxic; Activity [21]: Toxic
CCOP(=O)(OCC)C(NCCC[N+](C)(C)CC)c1cc(C(C)(C)C)c(O)c(C(C)(C)C)c1 (configuration not stated) | inactive | inactive | 442 | inactive | inactive | 221 | – | inactive | 221 | – | inactive | inactive | 442 | – | inactive | > 500 | 26 | 44 | – | Activity [22]: 26%; MIC [14]: inactive
CCCCCCCCCCCC[N+](C)(C)CCNC(c1cc(C(C)(C)C)c(O)c(C(C)(C)C)c1)P(=O)(OCC)OCC (configuration not stated) | inactive | inactive | 45.2 | inactive | inactive | 361 | – | inactive | 361 | – | inactive | inactive | 45.2 | 45.2 | inactive | 45.2 | – | – | – | –
CCCCCCCCCC[N+](C)(C)CCCNC(=O)CCc1cc(C(C)(C)C)c(O)c(C(C)(C)C)c1 | inactive | 26.8 µM | 3.3 | inactive | inactive | 107 | – | inactive | 6.7 | – | – | 26.8 µM | 1.5 | 0.9 | – | 0.9 | – | – | 53.6 | MIC ([11]; ATCC 9027, 4 h): 26.8 µM
CC(=O)N1CCN(c2ccc(OCC3COC(Cn4ccnc4)(c4ccc(Cl)cc4Cl)O3)cc2)CC1 (configuration not stated) [KETOCONAZOLE] | – | – | – | – | – | – | – | – | – | – | – | – | – | 7.6 (≈ 4.04 µg/mL) | – | 15.2 (≈ 8.08 µg/mL) | – | – | – | MIC ([1]; var. gypseum 1773, 336 h): 7.6 µM (≈ 4.04 µg/mL); MIC [23]: 15.2 µM (≈ 8.08 µg/mL)
CCCCCCCCCC[N+](C)(C)CCCNC(c1cc(C(C)(C)C)c(O)c(C(C)(C)C)c1)P(=O)(OC(C)C)OC(C)C.[Br-] (configuration not stated) | inactive | 44.3 µM | 1.3 | inactive | inactive | 177 | Non-Toxic | inactive | 2.7 | Non-Toxic | – | 22 µM | 0.7 | 11 | – | 11 | 26 | 44 | 177 | Activity [24]: Active; Activity [22]: 26%; MIC ([11]; ATCC 9027, 4 h): 44.3 µM; Activity [25]: Active
